From ChEMBL document CHEMBL5252514, “Conopeptide-Derived κ-Opioid Agonists (Conorphins): Potent, Selective, and Metabolic Stable Dynorphin A Mimetics with Antinociceptive Properties” (J Med Chem, 2016)
The source made the active and inactive calls. The calls are words filed in the database; no cut-off is given here. Where a SMILES comes first, the peptide text is derived from it.

Tests used:
[1] = Metabolic stability in Wistar rat plasma assessed as compound remaining measured after 24 hrs by HPLC analysis; format: ADME, cell-free; details: read-out: Stability
Method in brief: (§1)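 Peptide at 1 mg/mL in sterile PBS pH 7.4 was mixed 1:1 with thawed, centrifuged Wistar rat plasma supernatant and incubated at 37°C in triplicate. Samples at 0, 1, 2, 3, 4, 6 and 24 h were quenched with acetonitrile and then 2% TFA/water, and analysed by HPLC with inline electrospray MS.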

[2] = molecular target: T1, Kappa-type opioid receptor (Homo sapiens, UniProt P41145); assay: Agonist activity at human kappa opioid receptor expressed in CHO-K1 cells assessed as inhibition of forskolin-stimulated cAMP production incubated for 30 mins by LANCE cAMP assay; format: cell-based
T1 sequence (P41145 whole entry): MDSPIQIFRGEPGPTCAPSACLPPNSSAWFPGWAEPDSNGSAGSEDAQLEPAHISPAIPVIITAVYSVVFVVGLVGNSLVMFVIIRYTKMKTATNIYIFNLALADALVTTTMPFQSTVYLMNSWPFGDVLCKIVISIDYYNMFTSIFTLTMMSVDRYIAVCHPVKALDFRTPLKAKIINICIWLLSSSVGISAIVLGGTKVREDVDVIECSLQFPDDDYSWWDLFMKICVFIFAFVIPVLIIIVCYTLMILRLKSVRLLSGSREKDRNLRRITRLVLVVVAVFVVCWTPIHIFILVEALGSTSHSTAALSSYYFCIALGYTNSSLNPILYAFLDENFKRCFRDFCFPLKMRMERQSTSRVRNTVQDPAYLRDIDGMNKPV
Method in brief: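 Transiently KOR-transfected CHO-K1 cells taken 24 h post-transfection, 3,000 cells/well in HBSS stimulation buffer (0.1% BSA, 0.5 mM IBMX, 5 mM HEPES, pH 7.4). Forskolin (1 µM final) and ligand added, then 30 min at RT. LANCE Eu-cAMP tracer/anti-cAMP TR-FRET read after 1 h at RT. Sigmoidal dose-response fit.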

Homo sapiens [3] = organism: Homo sapiens; assay: Selectivity ratio, ratio of Ki for human KOR to Ki for human DOR
[4] = molecular target: T1, Kappa-type opioid receptor; assay: Agonist activity at human kappa opioid receptor expressed in CHO-K1 cells assessed as ERK phosphorylation incubated for 2 hrs by Alphascreen surefire method; format: cell-based
Method in brief: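 CHO-K1 cells transiently transfected with KOR plasmid, harvested 24 h later, plated at 50,000 cells/well and settled 24 h, then serum-starved 12 h. Ligands in serum-free medium applied 10 min at room temperature. Lysates read by AlphaScreen SureFire phospho-ERK1/2 after 2 h at 37 °C. Curves fitted by sigmoidal dose-response.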

Homo sapiens [5] = organism: Homo sapiens; assay: Selectivity ratio, ratio of Ki for human KOR to Ki for human NOP
Homo sapiens [6] = organism: Homo sapiens; assay: Selectivity ratio, ratio of Ki for human KOR to Ki for human MOR
[7] = molecular target: T1, Kappa-type opioid receptor; assay: Displacement of [3H]U69593 from human kappa opioid receptor expressed in CHO-K1 cells incubated for 1 hr by 1450 microbeta scintillation counter analysis; format: cell-based
Method in brief: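 Membranes from transiently KOR-transfected CHO-K1 cells (~2 µg/well) used in SPA with 3H-U69,593 (1 nM). Competitor ranged 1 pM–10 µM in 50 mM Tris-HCl pH 7.4, 5 mM MgCl2, 0.1% BSA. Incubated 1 h at room temperature with shaking. Nonspecific binding defined with 10 µM dynorphin A. Sigmoidal dose-response fit; at least three independent experiments in triplicate.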

[8] = Metabolic stability in Wistar rat plasma assessed as UrrQ[CHA][PEN]C formation by measuring relative abundance measuring after 3600 mins by HPLC analysis relative to control; format: ADME, cell-free; details: 60 h
[9] = Metabolic stability in Wistar rat plasma assessed as half life by HPLC analysis; format: ADME, cell-free; method in brief: as §1
Mus musculus [10] = assay: Antinociceptive activity against C57BL/6 mouse model of TNBS induced chronic visceral hypersensitivity assessed as inhibition of colonic nociceptor mechanosensitivity at 1000 nM, administered topically on colon mucosal surface for 28 days in presence of norbinaltorphimine; format: functional, organism-based; details: time 28.0 day
Method in brief: (§2)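 Ex vivo single-unit extracellular recording of splanchnic colonic afferents from healthy C57BL/6 mice or CVH mice (28 days after TNBS, inflammation resolved). Baseline mechanosensitivity was measured with a 2 g von Frey probe applied 3 s to the receptive field, repeated 3–4 times 10 s apart. KOR agonist was applied to the mucosal surface for 5 min per concentration inside a small metal ring, then mechanosensitivity was re-tested.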

Mus musculus [11] = assay: Antinociceptive activity against C57BL/6 mouse assessed as inhibition of colonic nociceptor mechanosensitivity at 1 to 1000 nM, administered topically on colon mucosal surface for 28 days; format: functional, organism-based; details: dose 1-1000 nM, time 28.0 day; method in brief: as §2
[12] = Metabolic stability in Wistar rat plasma assessed as BzPrrQ[CHA]CC formation by measuring relative abundance measuring after 360 mins by HPLC analysis relative to control; format: ADME, cell-free; details: 6 h; method in brief: as §1
Mus musculus [13] = assay: Antinociceptive activity against C57BL/6 mouse model of TNBS induced chronic visceral hypersensitivity assessed as inhibition of colonic nociceptor mechanosensitivity at 1000 nM, administered topically on colon mucosal surface for 28 days; format: functional, organism-based; details: time 28.0 day; method in brief: as §2
[14] = Metabolic stability in Wistar rat plasma assessed as UrrQ[CHA]CC formation by measuring relative abundance measuring after 120 mins by HPLC analysis relative to control; format: ADME, cell-free; details: 2 h; method in brief: as §1
[15] = Metabolic stability in Wistar rat plasma assessed as UrrQ[CHA] formation by measuring relative abundance measuring after 120 mins by HPLC analysis relative to control; format: ADME, cell-free; details: 2 h; method in brief: as §1
[16] = Metabolic stability in Wistar rat plasma assessed as URRQ[CHA] formation by measuring relative abundance measuring after 60 mins by HPLC analysis relative to control; format: ADME, cell-free; details: 1 h; method in brief: as §1
[17] = Metabolic stability in Wistar rat plasma assessed as URR formation by measuring relative abundance measuring after 60 mins by HPLC analysis relative to control; format: ADME, cell-free; details: 1 h; method in brief: as §1
[18] = Metabolic stability in Wistar rat plasma assessed as Q[CHA]CC formation by measuring relative abundance measuring after 60 mins by HPLC analysis relative to control; format: ADME, cell-free; details: 1 h; method in brief: as §1
[19] = Metabolic stability in Wistar rat plasma assessed as BzPrrQ[CHA][PEN]C formation by measuring relative abundance measuring after 3600 mins by HPLC analysis relative to control; format: ADME, cell-free; details: 60 h

SMILES	remaining at 24 h [1] [%]	EC50 [2] [nM]	Ratio Ki (Homo sapiens [3])	EC50 [4] [nM]	Ratio Ki (Homo sapiens [5])	Ratio Ki (Homo sapiens [6])	Ki [7] [nM]	Activity [8]	half-life [9] [h]	inhibition (Mus musculus [10])	inhibition (Mus musculus [11])	Activity [12]	inhibition (Mus musculus [13])	Activity [14]	Activity [15]	Activity [16]	Activity [17]	Activity [18]	Activity [19]
CC1(C)SSC[C@@H](C(N)=O)NC(=O)[C@H]1NC(=O)[C@H](CC1CCCCC1)NC(=O)[C@H](CCC(N)=O)NC(=O)[C@@H](CCCNC(=N)N)NC(=O)[C@@H](CCCNC(=N)N)NC(=O)[C@@H]1CCC(=O)N1	100	10.5	> 1200	450	> 25000	> 39000	1.3	1	–	–	–	–	–	–	–	–	–	–	–
CC[C@H](C)[C@H](NC(=O)[C@H](CCC(N)=O)NC(=O)[C@H](CCCNC(=N)N)NC(=O)[C@H](CCCNC(=N)N)NC(=O)[C@@H]1CSSC[C@H](NC(=O)[C@@H]2CCC(=O)N2)C(=O)N1)C(=O)N[C@H]1CSSC[C@@H](C(N)=O)NC1=O (HELM PEPTIDE1{[Glp].C.C.R.R.Q.I.C.C.[am]}$PEPTIDE1,PEPTIDE1,2:R3-3:R3|PEPTIDE1,PEPTIDE1,8:R3-9:R3$$$V2.0)	–	11.5	> 630	5860	> 630	> 630	67.5	–	0.25	–	–	–	–	–	–	–	–	–	–
CC[C@H](C)[C@H](NC(=O)[C@H](CCC(N)=O)NC(=O)[C@H](CCCNC(=N)N)NC(=O)[C@H](CCCNC(=N)N)NC(=O)[C@@H]1CCC(=O)N1)C(=O)N[C@H]1CSSC[C@@H](C(N)=O)NC1=O (HELM PEPTIDE1{[Glp].R.R.Q.I.C.C.[am]}$PEPTIDE1,PEPTIDE1,6:R3-7:R3$$$V2.0)	–	1.9	> 250	7490	> 250	> 250	191	–	3	–	–	–	–	–	–	–	–	–	–
CC[C@H](C)[C@H](NC(=O)[C@H](CCC(N)=O)NC(=O)[C@H](CCCNC(=N)N)NC(=O)[C@H](CCCNC(=N)N)NC(=O)[C@@H]1CSSC[C@H](NC(=O)[C@@H](N)CC(N)=O)C(=O)N1)C(=O)N[C@H]1CSSC[C@@H](C(N)=O)NC1=O (HELM PEPTIDE1{N.C.C.R.R.Q.I.C.C.[am]}$PEPTIDE1,PEPTIDE1,2:R3-3:R3|PEPTIDE1,PEPTIDE1,8:R3-9:R3$$$V2.0)	–	9450	> 630	9850	> 630	> 630	80	–	0.25	–	–	–	–	–	–	–	–	–	–
N=C(N)NCCC[C@@H](NC(=O)[C@@H](CCCNC(=N)N)NC(=O)[C@@H]1CCCN1C(=O)c1ccccc1)C(=O)N[C@@H](CCC(N)=O)C(=O)N[C@@H](CC1CCCCC1)C(=O)N[C@H]1CSSC[C@@H](C(N)=O)NC1=O	–	0.41	> 250000	0.36	> 45000	> 250000	0.25	–	4	inactive	inactive	1	Dose-Dependent Effect	–	–	–	–	–	–
N=C(N)NCCC[C@@H](NC(=O)[C@@H]1CCC(=O)N1)C(=O)N[C@H](CCCNC(=N)N)C(=O)N[C@@H](CCC(N)=O)C(=O)N[C@@H](CC1CCCCC1)C(=O)N[C@H]1CSSC[C@@H](C(N)=O)NC1=O	–	12.6	> 10000	1100	> 10000	> 10000	3.9	–	6	–	–	–	–	1	0.1	–	–	–	–
N=C(N)NCCC[C@@H](NC(=O)[C@@H](CCCNC(=N)N)NC(=O)[C@@H]1CCCN1C(=O)c1ccccc1)C(=O)N[C@@H](CCC(N)=O)C(=O)N[C@H](C(=O)N[C@H]1CSSC[C@@H](C(N)=O)NC1=O)C1CCCCC1	–	0.39	> 125000	0.62	> 125000	> 125000	0.48	–	20	–	–	–	–	–	–	–	–	–	–
N=C(N)NCCC[C@H](NC(=O)[C@@H]1CCC(=O)N1)C(=O)N[C@@H](CCCNC(=N)N)C(=O)N[C@@H](CCC(N)=O)C(=O)N[C@@H](CC1CCCCC1)C(=O)N[C@H]1CSSC[C@@H](C(N)=O)NC1=O	–	15.2	> 10000	1580	> 10000	> 10000	6.7	–	1.5	–	–	–	–	–	–	0.1	0.01	0.01	–
CC1(C)SSC[C@@H](C(N)=O)NC(=O)[C@H]1NC(=O)[C@H](CC1CCCCC1)NC(=O)[C@H](CCC(N)=O)NC(=O)[C@@H](CCCNC(=N)N)NC(=O)[C@@H](CCCNC(=N)N)NC(=O)[C@@H]1CCCN1C(=O)c1ccccc1	95	–	–	–	–	–	1140	–	–	–	–	–	–	–	–	–	–	–	1
N=C(N)NCCC[C@@H](NC(=O)[C@@H](CCCNC(=N)N)NC(=O)[C@@H]1CCCN1C(=O)c1ccc2ccccc2c1)C(=O)N[C@@H](CCC(N)=O)C(=O)N[C@@H](CC1CCCCC1)C(=O)N[C@H]1CSSC[C@@H](C(=O)O)NC1=O	–	–	–	–	–	–	229	–	0.5	–	–	–	–	–	–	–	–	–	–
